Measured values: ChEMBL document CHEMBL5303300, “EUbOPEN Chemogenomics Library - Multiplex” (2023)
Where “and” joins values, the source holds several entries; their conditions need not be identical. Identical values can stand only once.

System: HEK-293T
Experiment: Multiplex assay against HEK293T
Assay type: toxicity, cell-based
Details: human, number of replicates 2
Outline: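 Imaging took place on a CQ1 microscope at 37°C and 5% CO2 once compound had been added to live cells stained at seeding with Hoechst33342, BioTracker Green Microtubule Cytoskeleton Dye, MitoTracker Red and Annexin V Alexa Fluor 680. CellPathfinder machine-learning gating classed cells as Hoechst high-intensity objects or normal cells, classed normal cells as having healthy, pyknosed or fragmented nuclei, and classed pyknosed cells as mitotic or apoptotic. Tubulin, mitochondrial-mass and membrane-permeability phenotypes are per cents of the healthy-nucleus cells.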

[1] = 12 h, 1 µM, compound concentration 1 uM
[2] = 12 h, 10 µM, compound concentration 10 uM
[3] = 24 h, 1 µM, compound concentration 1 uM
[4] = 24 h, 10 µM, compound concentration 10 uM
[5] = 48 h, 1 µM, compound concentration 1 uM
[6] = 48 h, 10 µM, compound concentration 10 uM

In the case of `O=C(NCc1ccc(F)cc1)N1CCN2C(=O)OC(c3ccccc3)(c3ccccc3)C2C1` (stereo not given), the “Population Apoptotic (%)” value [1] is reported as 56% and 58%, the “Population Fragmented Nuclei (%)” value [1] is reported as 5% and 3% and the “Population Healthy Nuclei (%)” value [1] is reported as 82% and 77%. For the same molecule, the “Population Hoechst High Intensity Objects (%)” value [1] was 8% and 6%, the “Population Membrane Permeable-Phenotype (%)” value [1] was 6% and 1% and the “Population Mitochondria Different-Phenotype (%)” value [1] was 18% and 19%. For the same molecule, the “Population Mitotic Cells (%)” value [1] was 43% and 41%, the “Population Normal (%)” value [1] was 91% and 93% and the “Population Pyknosed Nuclei (%)” value [1] was 11% and 19%. For the same molecule, the “Population Tubulin-Different-Phenotype (%)” value [1] was 76% and 63%, the “Total Cell Count” value [1] was 761 and 454 and the “Population Apoptotic (%)” value [2] was 72% and 41%. The “Population Fragmented Nuclei (%)” value [2] was 2%, the “Population Healthy Nuclei (%)” value [2] was 75% and 85% and the “Population Hoechst High Intensity Objects (%)” value [2] was 7% and 4%. The “Population Membrane Permeable-Phenotype (%)” value [2] was 5% and 3%, the “Population Mitochondria Different-Phenotype (%)” value [2] was 34% and 53% and the “Population Mitotic Cells (%)” value [2] was 27% and 58%. For the same molecule, the “Population Normal (%)” value [2] was 92% and 95%, the “Population Pyknosed Nuclei (%)” value [2] was 21% and 12% and the “Population Tubulin-Different-Phenotype (%)” value [2] was 93% and 97%. For the same molecule, the “Total Cell Count” value [2] was 433 and 482, the “Population Apoptotic (%)” value [3] was 36% and 63% and the “Population Fragmented Nuclei (%)” value [3] was 8% and 5%. The “Population Healthy Nuclei (%)” value [3] was 83%, the “Population Hoechst High Intensity Objects (%)” value [3] was 7% and 9% and the “Population Membrane Permeable-Phenotype (%)” value [3] was 5% and 2%. The “Population Mitochondria Different-Phenotype (%)” value [3] was 4% and 8%, the “Population Mitotic Cells (%)” value [3] was 63% and 36% and the “Population Normal (%)” value [3] was 92% and 90%. For the same molecule, the “Population Pyknosed Nuclei (%)” value [3] was 7% and 11%, the “Population Tubulin-Different-Phenotype (%)” value [3] was 51% and 38% and the “Total Cell Count” value [3] was 1157 and 707. For the same molecule, the “Population Apoptotic (%)” value [4] was 70% and 54%, the “Population Fragmented Nuclei (%)” value [4] was 2% and 4% and the “Population Healthy Nuclei (%)” value [4] was 83% and 85%. For the same molecule, the “Population Hoechst High Intensity Objects (%)” value [4] was 9% and 5%, the “Population Membrane Permeable-Phenotype (%)” value [4] was 6% and 3% and the “Population Mitochondria Different-Phenotype (%)” value [4] was 31% and 55%. For the same molecule, the “Population Mitotic Cells (%)” value [4] was 29% and 45%, the “Population Normal (%)” value [4] was 90% and 94% and the “Population Pyknosed Nuclei (%)” value [4] was 14% and 10%. For the same molecule, the “Population Tubulin-Different-Phenotype (%)” value [4] was 90% and 94%, the “Total Cell Count” value [4] was 529 and 537 and the “Population Fragmented Nuclei (%)” value [5] was 16% and 10%. For the same molecule, the “Population Healthy Nuclei (%)” value [5] was 80% and 86%, the “Population Hoechst High Intensity Objects (%)” value [5] was 9% and the “Population Membrane Permeable-Phenotype (%)” value [5] was 8% and 3%. The “Population Mitochondria Different-Phenotype (%)” value [5] was 0% and 1%, the “Population Mitotic Cells (%)” value [5] was 91% and 68% and the “Population Normal (%)” value [5] was 90%. For the same molecule, the “Population Pyknosed Nuclei (%)” value [5] was 2% and 3%, the “Population Tubulin-Different-Phenotype (%)” value [5] was 30% and 21% and the “Total Cell Count” value [5] was 2926 and 1423. For the same molecule, the “Population Apoptotic (%)” value [6] was 45% and 43%, the “Population Fragmented Nuclei (%)” value [6] was 5% and 8% and the “Population Healthy Nuclei (%)” value [6] was 87% and 85%. For the same molecule, the “Population Hoechst High Intensity Objects (%)” value [6] was 6%, the “Population Membrane Permeable-Phenotype (%)” value [6] was 6% and 10% and the “Population Mitochondria Different-Phenotype (%)” value [6] was 39% and 15%. The “Population Mitotic Cells (%)” value [6] was 55% and 56%, the “Population Normal (%)” value [6] was 93% and the “Population Pyknosed Nuclei (%)” value [6] was 6% and 5%. The “Population Tubulin-Different-Phenotype (%)” value [6] was 93% and 82% and the “Total Cell Count” value [6] was 655 and 824.

`Cn1ncc(NC(=O)c2nc(-c3c(F)cccc3F)sc2N)c1N1CC[C@@H](N)[C@H](F)CC1` was tested, and the “Population Apoptotic (%)” value [1] was 29% and 32%, the “Population Healthy Nuclei (%)” value [1] was 85% and 86% and the “Population Mitochondria Different-Phenotype (%)” value [1] was 10% and 6%. The “Population Mitotic Cells (%)” value [1] was 70% and 67%, the “Population Normal (%)” value [1] was 92% and 95% and the “Population Pyknosed Nuclei (%)” value [1] was 10%. The “Population Tubulin-Different-Phenotype (%)” value [1] was 42% and 32%, the “Total Cell Count” value [1] was 737 and 724 and the “Population Apoptotic (%)” value [2] was 34% and 47%. The “Population Healthy Nuclei (%)” value [2] was 81% and 80%, the “Population Mitotic Cells (%)” value [2] was 65% and 52% and the “Population Normal (%)” value [2] was 95% and 97%. The “Population Pyknosed Nuclei (%)” value [2] was 16%, the “Population Tubulin-Different-Phenotype (%)” value [2] was 54% and 47% and the “Total Cell Count” value [2] was 730 and 672. The “Population Apoptotic (%)” value [3] was 21% and 25%, the “Population Healthy Nuclei (%)” value [3] was 87% and 86% and the “Population Mitochondria Different-Phenotype (%)” value [3] was 4%. For the same molecule, the “Population Mitotic Cells (%)” value [3] was 78% and 74%, the “Population Normal (%)” value [3] was 93% and 90% and the “Population Pyknosed Nuclei (%)” value [3] was 8% and 9%. For the same molecule, the “Population Tubulin-Different-Phenotype (%)” value [3] was 25% and 21%, the “Total Cell Count” value [3] was 1100 and 1020 and the “Population Apoptotic (%)” value [4] was 47% and 52%. The “Population Healthy Nuclei (%)” value [4] was 85% and 86%, the “Population Mitochondria Different-Phenotype (%)” value [4] was 16% and the “Population Mitotic Cells (%)” value [4] was 52% and 47%. For the same molecule, the “Population Normal (%)” value [4] was 97% and 95%, the “Population Tubulin-Different-Phenotype (%)” value [4] was 44% and 41% and the “Total Cell Count” value [4] was 753 and 689. For the same molecule, the “Population Apoptotic (%)” value [5] was 15%, the “Population Healthy Nuclei (%)” value [5] was 86% and 85% and the “Population Mitotic Cells (%)” value [5] was 90% and 84%. The “Population Normal (%)” value [5] was 89% and 85%, the “Population Pyknosed Nuclei (%)” value [5] was 4% and 5% and the “Population Tubulin-Different-Phenotype (%)” value [5] was 12% and 13%. For the same molecule, the “Total Cell Count” value [5] was 2209 and 1829, the “Population Apoptotic (%)” value [6] was 44% and 55% and the “Population Healthy Nuclei (%)” value [6] was 89% and 87%. The “Population Mitochondria Different-Phenotype (%)” value [6] was 10%, the “Population Mitotic Cells (%)” value [6] was 55% and the “Population Normal (%)” value [6] was 94% and 92%. The “Population Pyknosed Nuclei (%)” value [6] was 4% and 6%, the “Population Tubulin-Different-Phenotype (%)” value [6] was 29% and 23% and the “Total Cell Count” value [6] was 770 and 768.
